The values below come from ChEMBL document CHEMBL1157391, “Apratoxin E, a cytotoxic peptolide from a guamanian collection of the marine cyanobacterium Lyngbya bouillonii” (J Nat Prod, 2008).

What all share (type): functional, cell-based
Assay [1] relates to HeLa. Nature of the assay: Antiproliferative activity against human HeLa cells after 48 hrs by MTT assay. The gist of the method:
(§1)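 Cells grown in high-glucose DMEM with 10% FBS at 37 °C under humidified 5% CO2. Seeded in 96-well plates at 10 000 (HT29), 3000 (HeLa) or 5000 (U2OS) cells per well. Treated 24 h later with a concentration series; solvent controls were 1% EtOH or 1% DMSO. Viability read by MTT after 48 h incubation.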
A general note: Tetrazolium assays rely on reduction of a dye to a coloured formazan, in cell work by metabolically active cells.

In assay [2] the test system is HT-29. Nature of the assay: Antiproliferative activity against human HT29 cells after 48 hrs by MTT assay. Conditions: HT-29, 48 h. The gist of the method:
as §1

Assay [3] deals with U2OS. Nature of the assay: Antiproliferative activity against human U2OS cells after 48 hrs by MTT assay. The gist of the method: as §1

Structures are written as SMILES. *1 amine or outer side, *2 acyl side, *3 side chain or, on linkers, in order; H or OH if unused. Where a SMILES comes first, the peptide text is derived from it. Bridges are numbered along the chain shown (N, C = ends). Roman numbers before positions name the chains, in order. [ ]: non-standard residue; d: D form. Actinocin(1to9) = Cc1c2oc3c(C)ccc(C(=O)[*:2])c3nc-2c(C(=O)[*:1])c(N)c1=O; NMeV = CN[C@H](C(=O)O)C(C)C; Sar = CNCC(=O)O

Broadly, the IC50 is the concentration needed to halve the response being measured. A low value points to higher potency. For the compound `CC[C@H](C)[C@H]1C(=O)N2CCC[C@H]2C(=O)O[C@H](C(C)(C)C)C[C@@H](C)C/C=C(\C)C2=N[C@@H](/C=C(\C)C(=O)N[C@@H](Cc3ccc(OC)cc3)C(=O)N(C)[C@@H](C)C(=O)N1C)CS2` [E-DEHYDROAPRATOXIN A], the figures for the IC50 in assay [1], in assay [2] and in assay [3] were 121 nM, 41 nM and 160 nM, respectively.

Regarding `CC[C@H](C)[C@H]1C(=O)N2CCC[C@H]2C(=O)O[C@H](C(C)(C)C)C[C@@H](C)C/C=C/C2=N[C@@H](CCC(=O)N[C@@H](Cc3ccc(OC)cc3)C(=O)N(C)[C@@H](C)C(=O)N1C)CS2` [APRATOXIN E], the IC50 in assay [1] came to 72 nM; in assay [2], 21 nM; in assay [3], 59 nM.

`CC(=O)O[C@H]1C(=O)[C@@]2(C)[C@H]([C@H](OC(=O)c3ccccc3)[C@]3(O)C[C@H](OC(=O)[C@H](O)[C@@H](NC(=O)c4ccccc4)c4ccccc4)C(C)=C1C3(C)C)[C@]1(OC(C)=O)CO[C@@H]1C[C@@H]2O` [PACLITAXEL]: the IC50 was 1.5 nM in assay [1], 1.9 nM in assay [2] and 24 nM in assay [3].

In the case of `Cc1c2oc3c(C)ccc(C(=O)N[C@@H]4C(=O)N[C@H](C(C)C)C(=O)N5CCC[C@H]5C(=O)N(C)CC(=O)N(C)[C@@H](C(C)C)C(=O)O[C@@H]4C)c3nc-2c(C(=O)N[C@@H]2C(=O)N[C@H](C(C)C)C(=O)N3CCC[C@H]3C(=O)N(C)CC(=O)N(C)[C@@H](C(C)C)C(=O)O[C@@H]2C)c(N)c1=O` [DACTINOMYCIN] (I: T[dV]P[Sar][NMeV] / II: T[dV]P[Sar][NMeV]; ester I:1-I:C, II:1-II:C; linker I:N-II:N via Actinocin(1to9)), the IC50 is 0.4 nM in assay [1], 2.9 nM in assay [2] and 3.2 nM in assay [3].

Regarding `CC[C@H](C)[C@H]1C(=O)N2CCC[C@H]2C(=O)O[C@H](C(C)(C)C)C[C@@H](C)C[C@H](O)[C@H](C)C2=N[C@@H](/C=C(\C)C(=O)N[C@@H](Cc3ccc(OC)cc3)C(=O)N(C)[C@@H](C)C(=O)N1C)CS2` [APRATOXIN A], the IC50 in assay [1] came out at 10 nM; in assay [2] it was 1.4 nM; in assay [3] it was 10 nM.
